Only some compounds are listed: those with a hit (about 0.84% of all), similar ones and a draw of the others.
DDE Tn7 FP inh: disrupts Tn7 cyclic peptide binding to fibrin D-Dimer-E complex; FP displacement of FITC-Tn7 peptide from fibrin DD(E); 0% = median of compound wells per plate; inhibition, % at 8.3 µM; P02675; hit rate 0.13% among 370,000;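 active = inhibition above the mean of compounds falling within the control limits plus 3 SD of them, cut at about 14% in these data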
Target sequence (P02675 whole entry, looked up): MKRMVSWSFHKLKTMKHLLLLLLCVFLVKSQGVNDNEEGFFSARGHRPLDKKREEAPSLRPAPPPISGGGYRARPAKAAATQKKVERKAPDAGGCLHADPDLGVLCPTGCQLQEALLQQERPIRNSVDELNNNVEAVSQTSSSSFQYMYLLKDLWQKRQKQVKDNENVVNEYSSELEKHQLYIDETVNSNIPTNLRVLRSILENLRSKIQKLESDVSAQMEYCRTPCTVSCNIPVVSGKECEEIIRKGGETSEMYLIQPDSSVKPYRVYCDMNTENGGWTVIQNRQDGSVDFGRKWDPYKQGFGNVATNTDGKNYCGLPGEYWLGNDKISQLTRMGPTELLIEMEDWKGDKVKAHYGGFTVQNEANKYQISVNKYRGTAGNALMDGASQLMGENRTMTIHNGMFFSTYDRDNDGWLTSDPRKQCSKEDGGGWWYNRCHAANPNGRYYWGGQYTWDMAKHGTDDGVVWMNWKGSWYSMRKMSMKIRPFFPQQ
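Assay system: Fibrin-DD(E) protein isolated from polymerized human fibrin clots; read-out basis: percent inhibition; medium: Tris/NaCl/CaCl2 buffer, pH 7.8; signal: FP measurement; incubation: 10 min plus 3 h, room temperature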
DDE Tn6 FP inh: disrupts Tn6 cyclic peptide binding to fibrin D-Dimer-E complex | hit rate 0.21% among 370,000 | P02675 | inhibition, % at 8.3 µM | AID 720509 | Fibrin DD(E) TRITC-Tn6 fluorescence polarization displacement;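 active = inhibition above a per-campaign cutoff: mean of compounds within control limits plus 3 SD, cut at about 15% in these data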
MT1-MMP act inh: inhibitors of human MT1-MMP activation | GFP/RFP ratio change, % at 20 µM | AID 651647 | hit rate 0.061% among 360,000 | HT1080 RFP-PRO-GFP cells, GFP/RFP ratio fluorescence, overnight; percent of plate control window, DMSO zero | P50281;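 active = GFP/RFP ratio change of at least 30% with cell ATP level not reduced by more than half and red fluorescence within 50% of control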
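Material: RFP-PRO-GFP reporter HT1080 cells. Dosing: single-point 20 µM compound, 1% DMSO. Controls: DMSO and RFP-L50D-GFP cell wells. Timing: cells overnight before dosing, compound overnight, 37 °C, 5% CO2. Measure: GFP/RFP fluorescence ratio.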
SKN-1 inh: blocks SKN-1 activity in C. elegans; AID 624304; inhibition, % at 21.8 µM; hit rate 0.49% among 360,000; C. elegans VP596 Pgst-4::GFP/RFP ratio, acrylamide-induced, 24 h;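 active = interference check ratio from 0.5 to 1.5 plus GFP to RFP signal ratio inhibition reaching or exceeding a fixed threshold, cut at about 30% in these data, passing the limit was not always enough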
A number is an active result; - = inactive; . = not tested or not shown.

SMILES	DDE Tn7 FP inh	DDE Tn6 FP inh	MT1-MMP act inh	SKN-1 inh
COC(=O)c1nc(-c2ccccc2)oc1N(C)C	-	-	-	32
O=S(=O)(c1ccc(N2CCN(c3ccc(F)cc3)CC2)cc1)N1CCCC1	-	-	-	-
O=C1NCC(c2ccccc2)C1C(=O)N/N=C\c1ccc(-c2cccc(Cl)c2Cl)o1 (stereo not given)	-	-	-	36
C=CC[C@]12C[C@@]3(O[C@H](c4ccc(C(F)(F)F)cc4)N=C3C[C@H](c3ccc(OC)cc3)[C@H]1C)N(Cc1ccncc1)C2=O	-	-	.	.
O=c1[nH]nc(Cc2ccc([N+](=O)[O-])cc2)c2ccccc12	-	-	-	32
COc1ccc(/C=C(\C#N)C(=O)NCC2CCCO2)cc1OC (stereo not given)	-	-	-	36
CC1(c2ccc(Cl)cc2)NC(=O)N(CC(=O)Nc2ccc3c(c2)OCO3)C1=O (stereo not given)	-	-	-	-
O=C(NCCN1CCc2ccccc2C1)Nc1ccc([N+](=O)[O-])cc1	15	-	-	-
CCOc1ccc(C(c2c(C)[nH][nH]c2=O)c2c(C)[nH][nH]c2=O)cc1OC	-	-	-	-
COc1ccc(S(=O)(=O)N2CCCCCC2)cc1C(=O)OCC(=O)NC(N)=O	-	-	-	-
CCCCCCCCNC(=O)C(CCC(=O)OCc1ccccc1)NC(C)=O (stereo not given)	-	-	-	53
CC(C)(C)S(=O)N1Cc2cc(C(=O)NCC(F)(F)F)nc(-c3cccc(-c4cccc(F)c4)c3)c2[C@H]1CCO (stereo not given in full)	-	-	-	-
CC1CCCN(C(=O)c2ccncc2)C1 (stereo not given)	-	-	-	35
Clc1ccc(N=c2ssnc2Cl)cc1	-	-	-	92
c1ccc(CNc2ncnc3c2cnn3-c2ccccc2)cc1	-	-	-	-
Cc1ccc2ncnc(Nc3cccc([N+](=O)[O-])c3)c2c1	-	-	-	38.4
Cc1cc(Br)cn2c(Cc3ccsc3)c(-c3ccccc3)nc12	-	-	-	37
CN1CCS/C1=C\C=C1/SC(=S)N(CC(=O)O)C1=O	-	-	-	-
Cc1ccc(-c2nc3c(C)cc(Br)cn3c2Cc2ccsc2)cc1	-	-	-	-
CC(C)(C)CCN1CCC[C@H](NC(=O)COc2ccc(F)c(Cl)c2)C1	-	-	.	.
c1ccc(Oc2cc(-c3ccccc3)nc(-c3ccccc3)n2)cc1	-	-	-	-
C(=C1c2ccccc2-c2ccccc21)c1ccccn1	-	-	-	52
Cn1c(COc2ccccc2Br)nc2ccccc21	-	-	-	-
CCOC(=O)C1=CN(Cc2ccco2)S(=O)(=O)N(C)C1c1ccc(C(F)(F)F)cc1 (stereo not given)	-	-	-	-
CCN1C(=O)/C(=C/C=C2/SCCN2C)SC1=S	-	-	-	27
SMILES	DDE Tn7 FP inh	DDE Tn6 FP inh	MT1-MMP act inh	SKN-1 inh
Cn1c(/C(C#N)=C(\O)c2ccc([N+](=O)[O-])s2)nc2ccccc21	-	-	-	40
COc1cccc(N2CC(O)=C(c3ccccc3)C2=N)c1	-	-	-	35
CC1CC(C)CN(C(=O)c2ccncc2)C1 (stereo not given)	-	-	-	-
CC(=C/c1ccco1)/C=N/N1CCN(c2ccccc2)CC1	-	-	-	36
Cc1ccc(N=C2NC(=O)/C(=C/c3cccn3C)S2)cc1C	-	-	-	-
O=C(CSc1nnc(COc2ccc(Cl)cc2)o1)NC1CC2CCC1C2 (stereo not given)	-	-	-	39
COc1ccc(OC)c(CCNC(=O)CN2C(=O)COc3ccc(S(=O)(=O)N4CCOCC4)cc32)c1	-	-	-	-
O=[N+]([O-])c1cc([N+](=O)[O-])c2nonc2c1Nc1ccc(O)cc1	-	17.9	-	-
Cc1ccc(N(C(=O)Cn2nnc(-c3ccc(C)o3)n2)C(C(=O)NC2CCCC2)c2ccncc2)cc1 (stereo not given)	-	-	-	-
COC(=O)Nc1nc(-c2cc(Cl)ccc2Cl)cs1	-	-	-	-
CC(/C=N/N1CCN(c2ccccn2)CC1)=C\c1ccccc1	-	-	-	67
CCOC(=O)C(Cc1cc(C(C)=O)ccc1OCC)C(=O)OCC	-	-	-	38
